In ChEMBL document CHEMBL4840316, “Structure-based screening for the discovery of 1,2,4-oxadiazoles as promising hits for the development of new anti-inflammatory agents interfering with eicosanoid biosynthesis pathways” (Eur J Med Chem, 2021):

Tests used:
[1] = biological target: Prostaglandin G/H synthase 1 (Ovis aries) (UniProt P05979); test: Inhibition of ovine COX-1 assessed as residual activity at 10 uM using arachidonic acid as substrate preincubated for 5 mins by RP-HPLC method relative to control; conditions: time 10.0 min
Prostaglandin G/H synthase 1 (Ovis aries), sequence (P05979 whole entry, looked up): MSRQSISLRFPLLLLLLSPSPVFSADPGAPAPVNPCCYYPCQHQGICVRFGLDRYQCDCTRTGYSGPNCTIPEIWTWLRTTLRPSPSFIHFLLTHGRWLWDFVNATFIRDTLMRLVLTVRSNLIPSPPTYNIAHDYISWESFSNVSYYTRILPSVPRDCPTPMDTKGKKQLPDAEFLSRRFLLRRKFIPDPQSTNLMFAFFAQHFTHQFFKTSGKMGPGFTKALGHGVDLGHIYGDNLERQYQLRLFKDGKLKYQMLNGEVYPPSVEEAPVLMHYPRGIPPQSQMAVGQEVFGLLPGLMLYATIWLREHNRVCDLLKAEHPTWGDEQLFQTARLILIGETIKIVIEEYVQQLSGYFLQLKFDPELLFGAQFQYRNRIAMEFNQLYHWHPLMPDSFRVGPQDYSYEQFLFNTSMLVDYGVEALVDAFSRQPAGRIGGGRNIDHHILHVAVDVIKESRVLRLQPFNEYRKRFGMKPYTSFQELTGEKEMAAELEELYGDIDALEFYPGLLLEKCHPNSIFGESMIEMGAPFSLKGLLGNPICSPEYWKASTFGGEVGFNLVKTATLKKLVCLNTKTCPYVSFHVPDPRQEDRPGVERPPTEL

[2] = biological target: T1, Bifunctional epoxide hydrolase 2 (Homo sapiens) (UniProt P34913); test: Inhibition of recombinant human sEH expressed in sf9 insect cells assessed as residual activity at 10 uM using PHOME as substrate preincubated for 15 mins followed by substrate addition and measured after 60 mins relative to control; conditions: time 75.0 min
T1 sequence (whole entry): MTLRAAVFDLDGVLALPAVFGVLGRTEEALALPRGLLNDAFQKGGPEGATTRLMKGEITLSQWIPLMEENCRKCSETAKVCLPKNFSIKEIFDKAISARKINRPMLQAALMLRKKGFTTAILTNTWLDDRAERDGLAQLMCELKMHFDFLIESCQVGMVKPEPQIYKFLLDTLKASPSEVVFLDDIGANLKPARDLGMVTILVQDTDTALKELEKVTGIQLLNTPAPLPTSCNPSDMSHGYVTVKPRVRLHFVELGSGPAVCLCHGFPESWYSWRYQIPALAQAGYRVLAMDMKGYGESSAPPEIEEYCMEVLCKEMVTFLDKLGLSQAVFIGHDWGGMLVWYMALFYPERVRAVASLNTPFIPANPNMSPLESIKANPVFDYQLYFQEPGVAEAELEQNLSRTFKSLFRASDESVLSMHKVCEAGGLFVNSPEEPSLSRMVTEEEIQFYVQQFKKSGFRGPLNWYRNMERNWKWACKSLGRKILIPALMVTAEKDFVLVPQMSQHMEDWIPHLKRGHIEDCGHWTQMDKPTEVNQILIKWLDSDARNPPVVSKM
Method in brief: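 Human recombinant sEH from baculovirus-infected Sf9 cells, affinity-purified. Diluted in 25 mM Tris pH 7 with 0.1 mg/mL BSA. Pre-incubated 15 min at room temperature with 10 µM compound or 0.1% DMSO. 50 µM PHOME added, run 60 min at room temperature, stopped with ZnSO4. Fluorescence read at ex 330 / em 465 nm.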

[3] = biological target: T2, Prostaglandin E synthase (Homo sapiens) (UniProt O14684); test: Inhibition of mPGES-1 obtained from IL-beta stimulated human A549 cells microsomes assessed as residual activity by measuring conversion of PGH2 to PGE2 at 10 uM by cell-free RP-HPLC method; conditions: Microsome
T2 sequence (whole entry): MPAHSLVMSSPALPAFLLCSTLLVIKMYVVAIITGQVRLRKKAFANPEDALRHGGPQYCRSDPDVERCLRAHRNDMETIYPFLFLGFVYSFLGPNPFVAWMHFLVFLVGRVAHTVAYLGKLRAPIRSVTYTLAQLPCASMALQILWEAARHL
Method in brief: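 Microsomes from A549 cells stimulated with IL-1β (1 ng/ml) for 48 h. Diluted in 0.1 M potassium phosphate pH 7.4 with 2.5 mM glutathione. Pre-incubated 15 min on ice with compound (single 10 µM, or 0.03–10 µM for the curve) or 1% DMSO. 20 µM PGH2 added for 1 min; stopped with FeCl3/citric acid containing 11β-PGE2 standard. PGE2 measured by SPE and RP-HPLC. n = 3.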

[4] = test system: Monocyte; test: Cytotoxicity against human monocyte cells assessed as cell viability at 10 uM measured after 24 hrs by MTT assay; format: cell-based
Method in brief: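 Human monocytes isolated from PBMC by adherence, 0.2 × 10^6 per well in buffer. Exposed to 10 µM compound or 0.5% DMSO for 24 h (37 °C, 5% CO2). MTT for 2 h, then SDS lysis (10%, pH 4.5) for 17 h. Absorbance read at 570 nm; viability as % of vehicle, n = 3.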

[5] = test system: A549; test: Cytotoxicity against human A549 cells assessed as cell viability at 10 uM measured after 48 hrs by MTT assay; format: cell-based; conditions: a549, 48 h
Method in brief: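 A549 cells in DMEM + 10% FBS, 2 × 10^4 per well, seeded in triplicate. Exposed to 10 µM compound or 0.1% DMSO for 48 h at 37 °C, 5% CO2. MTT added for 1 h, formazan dissolved in DMSO, absorbance read at 570 nm. Viability given as % of vehicle, n = 3.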

[6] = biological target: T3, Polyunsaturated fatty acid 5-lipoxygenase (Homo sapiens) (UniProt P09917); test: Inhibition of 5-LO in A23187-stimulated human intact neutrophils assessed as reduction in LTB4/5-HETE formation by measuring residual activity at 10 uM measured after 20 mins by RP-HPLC method; format: tissue-based; conditions: Neutrophil
T3 sequence (whole entry): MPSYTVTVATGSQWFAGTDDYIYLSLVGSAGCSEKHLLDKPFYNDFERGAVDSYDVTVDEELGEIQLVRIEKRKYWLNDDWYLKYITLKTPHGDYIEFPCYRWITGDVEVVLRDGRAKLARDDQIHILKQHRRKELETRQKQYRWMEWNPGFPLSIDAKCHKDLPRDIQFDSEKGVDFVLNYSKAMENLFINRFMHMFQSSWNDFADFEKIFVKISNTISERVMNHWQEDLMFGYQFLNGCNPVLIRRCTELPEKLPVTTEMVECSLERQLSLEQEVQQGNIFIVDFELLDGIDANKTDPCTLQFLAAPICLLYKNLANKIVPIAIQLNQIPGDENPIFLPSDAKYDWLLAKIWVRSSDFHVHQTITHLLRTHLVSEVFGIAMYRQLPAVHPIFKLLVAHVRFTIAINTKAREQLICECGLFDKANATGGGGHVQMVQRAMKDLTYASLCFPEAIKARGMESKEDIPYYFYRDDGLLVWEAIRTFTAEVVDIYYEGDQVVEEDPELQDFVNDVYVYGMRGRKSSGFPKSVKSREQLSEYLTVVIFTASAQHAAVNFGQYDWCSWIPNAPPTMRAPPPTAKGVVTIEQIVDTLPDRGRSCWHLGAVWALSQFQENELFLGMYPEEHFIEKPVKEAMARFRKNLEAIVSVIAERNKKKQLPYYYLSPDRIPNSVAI
Method in brief: (§1)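 Human neutrophils at 5 × 10^6/mL in PBS with 0.1% glucose and 1 mM CaCl2. Pre-incubated with compound or 0.1% DMSO for 10 min at 37 °C. Stimulated with 2.5 µM A23187, with or without 20 µM AA, for 10 min at 37 °C. Stopped with cold methanol; PGB1 internal standard. LTB4, its trans isomers and 5-HETE quantified by SPE and RP-HPLC; % of control.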

[7] = biological target: T3, Polyunsaturated fatty acid 5-lipoxygenase (Homo sapiens); test: Inhibition of 5-LO in A23187/AA-stimulated human intact neutrophils assessed as reduction in LTB4/5-HETE formation by measuring residual activity at 10 uM measured after 20 mins by RP-HPLC method; format: tissue-based; conditions: Neutrophil
Method in brief: as §1

[8] = biological target: T3, Polyunsaturated fatty acid 5-lipoxygenase (Homo sapiens); test: Inhibition of 5-LO (unknown origin) expressed in Escherichia coli BL21 assessed as residual activity at 10 uM by RP-HPLC method relative to control
Method in brief: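 Human recombinant 5-LO expressed in E. coli BL21 and purified on ATP-agarose. 0.5 µg enzyme in 1 mL PBS + 1 mM EDTA pre-incubated with compound or 0.1% DMSO for 10 min on ice. Reaction started with 20 µM AA and 2 mM CaCl2, run 10 min at 37 °C, stopped with ice-cold methanol. Products analysed; activity as % of control.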

| SMILES | Activity [1] [%] | Activity [2] [%] | Activity [3] [%] | Activity [4] | Activity [5] | Activity [6] [%] | Activity [7] [%] | Activity [8] [%] |
| --- | --- | --- | --- | --- | --- | --- | --- | --- |
| Oc1c(F)c(F)cc(-c2nc(-c3ccc(-c4ccsc4)cc3)no2)c1F | 34.7 | > 50 | 25.4 | Non-Toxic | Non-Toxic | 1.7 | 18.5 | 10.3 |
| Oc1cccc(CCc2nc(-c3ccc(-c4ccsc4)cc3)no2)c1 | 47.7 | > 50 | 76.4 | Non-Toxic | Non-Toxic | 19.9 | 14.9 | 105 |
